{"data": "Experimental data from different studies", "target": "Mitogen-activated protein kinase 1 (MAPK1, Homo sapiens, UniProt P28482)", "note": "Compare with care: the assays were run in different laboratories."}
{"Structure (SMILES)": "COc1cnc(Nc2cccc(S(N)(=O)=O)c2)nc1N1CCN(c2ccccc2)CC1", "test": "binding, competition with immobilised ligand", "setting": "1 µM", "remaining binding": "100%"}
{"Structure (SMILES)": "Nc1ncc2c(n1)-c1c([nH]c3ccc(C#CC4CC4)cc13)CCCC2", "test": "binding, competition with immobilised ligand", "setting": "1 µM", "remaining binding": "100%"}
{"Structure (SMILES)": "CN(CCCC(F)(F)F)c1nccc(-c2cnn3ncccc23)n1", "test": "binding", "setting": "1 µM", "remaining binding": "100%"}
{"Structure (SMILES)": "CO[C@@H](C)c1c(Nc2ccc([C@H](N(C)C(=O)C3CCS(=O)(=O)CC3)C(F)(F)F)cc2)cnc2cc(Cl)nn12", "test": "cell-free assay, competition with immobilised ligand", "setting": "1 µM", "remaining binding": "100%"}
{"Structure (SMILES)": "O=C(NCCCN1CCOCC1)c1ccc(Nc2nccc(-c3cc4ccccc4s3)n2)cc1", "test": "binding, competition with immobilised ligand", "setting": "1 µM", "remaining binding": "89%"}
{"Structure (SMILES)": "C=CC(=O)N1CCC(C(=O)NCC(=O)N2CCN(c3nc(-c4cnc(N)nc4C(F)F)nc(N4CCOCC4)n3)CC2)CC1", "test": "binding, competition with immobilised ligand", "setting": "1 µM", "remaining binding": "98%"}
{"Structure (SMILES)": "Cc1c(C(=O)O)cc(-c2ccc(C3CCNCC3)cc2)c2ccc(-c3ccc(C(F)(F)F)cc3)cc12", "test": "binding, competition with immobilised ligand", "setting": "1 µM", "remaining binding": "100%"}
{"Structure (SMILES)": "COc1cnc(Nc2cccc(S(N)(=O)=O)c2)nc1N1CCN(c2ccccc2)C(=O)C1", "test": "binding, competition with immobilised ligand", "setting": "1 µM", "remaining binding": "100%"}
{"Structure (SMILES)": "CN(C)c1nccc(-c2cnc3ncccn23)n1", "test": "binding", "setting": "1 µM", "remaining binding": "81%"}
{"Structure (SMILES)": "FC(F)(F)Oc1cccc(-c2cnc3ccc(-c4ccncc4)nn23)c1", "test": "cell-free assay, competition with immobilised ligand", "setting": "5 µM", "remaining binding": "100%"}
{"Structure (SMILES)": "COc1ncc2cc3ccccc3nc2c1C#N", "test": "cell-free assay, competition with immobilised ligand", "setting": "5 µM", "remaining binding": "100%"}
{"Structure (SMILES)": "CCCCN(CCCC)C(=O)CN1C[C@@H](c2cc(OC)c3c(c2)OCO3)[C@H](C(=O)O)[C@H]1CC(C)(C)CCC", "test": "cell-free assay, competition with immobilised ligand", "setting": "1 µM", "remaining binding": "82.1%"}
{"Structure (SMILES)": "O=C(Nc1c[nH]nc1C(=O)NC1CCNCC1)c1cc(F)cc(F)c1", "test": "binding, competition with immobilised ligand", "setting": "1 µM", "remaining binding": "100%"}
{"Structure (SMILES)": "O=C(NCCCN1CCOCC1)c1ccc(Nc2ncc(Cl)c(-c3ccc(Cl)s3)n2)cc1", "test": "binding, competition with immobilised ligand", "setting": "1 µM", "remaining binding": "100%"}
{"Structure (SMILES)": "N[C@@H]1CCN(c2nccc(-c3cnn4ncccc34)n2)C1", "test": "binding", "setting": "1 µM", "remaining binding": "100%"}
{"Structure (SMILES)": "CCCOc1ccc([C@H]2[C@H](C(=O)O)[C@@H](c3ccc4c(c3)OCO4)CN2CC(=O)Nc2c(CC)cccc2CC)cc1", "test": "cell-free assay, competition with immobilised ligand", "setting": "1 µM", "remaining binding": "100%"}
{"Structure (SMILES)": "CN(c1nccc(-c2cnn3ncccc23)n1)C1CC1", "test": "binding", "setting": "1 µM", "remaining binding": "100%"}
{"Structure (SMILES)": "Cn1nc(C(=O)NCc2ccc(C(=O)O)cc2)cc1-c1ccc2[nH]ccc2c1", "test": "cell-free assay, competition with immobilised ligand", "setting": "0.1 µM", "remaining binding": "94%"}
{"Structure (SMILES)": "C[C@@H]1CCN(c2nccc(-c3cnn4ncccc34)n2)C1", "test": "binding", "setting": "1 µM", "remaining binding": "88%"}
{"Structure (SMILES)": "FC(F)(F)c1ccc2c(c1)nc(-c1cccnc1)n2C1CC1", "test": "cell-free assay, competition with immobilised ligand", "setting": "1 µM", "remaining binding": "100%"}
{"Structure (SMILES)": "Cc1cnn2ncc(-c3ccnc(N(C)C)n3)c2c1", "test": "binding", "setting": "1 µM", "remaining binding": "100%"}
{"Structure (SMILES)": "O=C(c1ccc(Nc2ncc(Cl)c(-c3cc4ccccc4s3)n2)cc1)N1CCC(N2CCCC2)CC1", "test": "binding, competition with immobilised ligand", "setting": "1 µM", "remaining binding": "100%"}
